In ChEMBL document CHEMBL5303300, “EUbOPEN Chemogenomics Library - Multiplex” (2023):
Values joined by “and” are separate entries in the source; they are usually repeats but may differ in a detail not shown here. Identical values can stand only once.

What was measured:
U2OS = test: Multiplex assay against U2OS; format: toxicity, cell-based; conditions: human, number of replicates 2
Method in brief: (§1)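 Values for tubulin, mitochondrial-mass and membrane-permeability phenotypes are per cents of cells with healthy nuclei. These cells were identified by CellPathfinder machine-learning gating of live cells that had been stained at seeding with Hoechst33342, BioTracker Green Microtubule Cytoskeleton Dye, MitoTracker Red and Annexin V Alexa Fluor 680 and imaged on a CQ1 microscope at 37°C and 5% CO2 after compound addition. The gating first set Hoechst high-intensity objects apart from normal cells, then split normal cells into healthy, pyknosed or fragmented nuclei, and pyknosed cells into mitotic or apoptotic.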

HEK-293T = test: Multiplex assay against HEK293T; format: toxicity, cell-based; conditions: human, number of replicates 2; method in brief: as §1
[1] = 12 h, 1 µM, compound concentration 1 uM
[2] = 12 h, 10 µM, compound concentration 10 uM
[3] = 24 h, 1 µM, compound concentration 1 uM
[4] = 24 h, 10 µM, compound concentration 10 uM
[5] = 48 h, 1 µM, compound concentration 1 uM
[6] = 48 h, 10 µM, compound concentration 10 uM

## COc1cc(OC)cc(-c2cc3cnc(N)nc3nc2NC(=O)NC(C)(C)C)c1
U2OS; [1]
  Population Apoptotic (%): 80% [middle of 4 runs]
  Population Fragmented Nuclei (%): 11% and 5% and 6% and 4%
  Population Healthy Nuclei (%): 80% and 87% and 83% and 89%
  Population Hoechst High Intensity Objects (%): 0%
  Population Membrane Permeable-Phenotype (%): 2% and 0% and 1%
  Population Mitochondria Different-Phenotype (%): 0%
  Population Normal (%): 100%
  Population Pyknosed Nuclei (%): 7% and 6% and 10% and 5%
  Population Tubulin-Different-Phenotype (%): 52% and 94% and 55% and 80%
U2OS; [2]
  Population Healthy Nuclei (%): 85% and 60% and 88% and 65%
  Population Hoechst High Intensity Objects (%): 0%
  Population Membrane Permeable-Phenotype (%): 6% [middle of 4 runs]
  Population Mitochondria Different-Phenotype (%): 0% and 4%
  Population Normal (%): 99% and 100%
  Population Pyknosed Nuclei (%): 10% and 15% and 6% and 9%
  Population Tubulin-Different-Phenotype (%): 64% [middle of 4 runs]
U2OS; [3]
  Population Apoptotic (%): 60% and 84% and 50%
  Population Fragmented Nuclei (%): 3% and 1% and 2%
  Population Healthy Nuclei (%): 89% and 90% and 82% and 86%
  Population Hoechst High Intensity Objects (%): 1% and 0%
  Population Membrane Permeable-Phenotype (%): 0% and 3% and 1%
  Population Mitochondria Different-Phenotype (%): 1% and 0%
  Population Normal (%): 98% and 100%
  Population Pyknosed Nuclei (%): 6% and 8% and 14% and 11%
  Population Tubulin-Different-Phenotype (%): 56% and 85% and 53% and 83%
U2OS; [4]
  Population Apoptotic (%): 54% [middle of 4 runs]
  Population Healthy Nuclei (%): 83% and 68% and 84% and 72%
  Population Hoechst High Intensity Objects (%): 0%
  Population Membrane Permeable-Phenotype (%): 4% [middle of 4 runs]
  Population Mitochondria Different-Phenotype (%): 1% and 8% and 0%
  Population Normal (%): 100%
  Population Pyknosed Nuclei (%): 10% and 16% and 9% and 13%
  Population Tubulin-Different-Phenotype (%): 62% [middle of 4 runs]
U2OS; [5]
  Population Apoptotic (%): 50% and 84% and 60% and 74%
  Population Fragmented Nuclei (%): 3% and 2% and 4%
  Population Healthy Nuclei (%): 86% and 88% and 92%
  Population Hoechst High Intensity Objects (%): 0%
  Population Membrane Permeable-Phenotype (%): 1% and 0%
  Population Mitochondria Different-Phenotype (%): 0% and 1%
  Population Normal (%): 100%
  Population Pyknosed Nuclei (%): 10% and 8% and 4% and 7%
  Population Tubulin-Different-Phenotype (%): 70% and 90% and 59% and 84%
U2OS; [6]
  Population Apoptotic (%): 48% and 69% and 66% and 78%
  Population Healthy Nuclei (%): 87% and 68% and 86% and 64%
  Population Hoechst High Intensity Objects (%): 0%
  Population Membrane Permeable-Phenotype (%): 2% and 9%
  Population Mitochondria Different-Phenotype (%): 0% and 3% and 1%
  Population Mitotic Cells (%): 33% [middle of 4 runs]
  Population Normal (%): 100% and 99%
  Population Pyknosed Nuclei (%): 10% and 16% and 17%
  Population Tubulin-Different-Phenotype (%): 67% [middle of 4 runs]
HEK-293T; [1]
  Population Apoptotic (%): 61% and 63% and 50% and 43%
  Population Fragmented Nuclei (%): 7% and 3% and 2% and 4%
  Population Healthy Nuclei (%): 77% and 80% and 85% and 83%
  Population Hoechst High Intensity Objects (%): 9% and 11% and 10%
  Population Membrane Permeable-Phenotype (%): 6% and 2% and 3% and 1%
  Population Mitochondria Different-Phenotype (%): 15% and 13% and 18% and 20%
  Population Mitotic Cells (%): 38% and 36% and 50% and 56%
  Population Normal (%): 90% and 88% and 89%
  Population Pyknosed Nuclei (%): 15% and 16% and 11%
  Population Tubulin-Different-Phenotype (%): 55% and 48% and 54% and 53%
  Total Cell Count: 713 and 595 and 582 and 616
HEK-293T; [2]
  Population Apoptotic (%): 52% and 55% and 50% and 64%
  Population Fragmented Nuclei (%): 2% and 3% and 7% and 5%
  Population Healthy Nuclei (%): 82% and 86% and 79% and 81%
  Population Hoechst High Intensity Objects (%): 4% and 7% and 12% and 10%
  Population Membrane Permeable-Phenotype (%): 1% and 2%
  Population Mitochondria Different-Phenotype (%): 25% and 15% and 17% and 19%
  Population Mitotic Cells (%): 47% and 44% and 49% and 35%
  Population Normal (%): 95% and 92% and 87% and 89%
  Population Pyknosed Nuclei (%): 14% and 10% and 12%
  Population Tubulin-Different-Phenotype (%): 54% and 47% and 72% and 63%
  Total Cell Count: 524 and 626 and 917 and 726
HEK-293T; [3]
  Population Apoptotic (%): 46% and 54% and 51% and 53%
  Population Fragmented Nuclei (%): 10% and 7% and 8%
  Population Healthy Nuclei (%): 76% and 78% and 82% and 80%
  Population Hoechst High Intensity Objects (%): 10% and 8%
  Population Membrane Permeable-Phenotype (%): 3% and 1% and 2%
  Population Mitochondria Different-Phenotype (%): 5% and 2% and 7%
  Population Mitotic Cells (%): 53% and 45% and 48% and 46%
  Population Normal (%): 89% and 91%
  Population Pyknosed Nuclei (%): 12% and 11% and 9%
  Population Tubulin-Different-Phenotype (%): 28% and 23% and 29% and 30%
  Total Cell Count: 1161 and 950 and 940 and 952
HEK-293T; [4]
  Population Apoptotic (%): 52% and 40% and 48%
  Population Fragmented Nuclei (%): 5% and 4% and 11% and 8%
  Population Healthy Nuclei (%): 85% and 88% and 78% and 82%
  Population Hoechst High Intensity Objects (%): 8% and 9%
  Population Membrane Permeable-Phenotype (%): 3% and 2% and 1%
  Population Mitochondria Different-Phenotype (%): 11% and 4% and 3%
